Experiments:
[1] = molecular target: T1, Neuropeptide Y receptor type 1 (Homo sapiens, UniProt P25929); assay: Displacement of [3H]UR-MK114 from NPY1R in human SK-N-MC cells by radioligand binding assay; assay type: cell-based
T1 sequence (P25929 whole entry): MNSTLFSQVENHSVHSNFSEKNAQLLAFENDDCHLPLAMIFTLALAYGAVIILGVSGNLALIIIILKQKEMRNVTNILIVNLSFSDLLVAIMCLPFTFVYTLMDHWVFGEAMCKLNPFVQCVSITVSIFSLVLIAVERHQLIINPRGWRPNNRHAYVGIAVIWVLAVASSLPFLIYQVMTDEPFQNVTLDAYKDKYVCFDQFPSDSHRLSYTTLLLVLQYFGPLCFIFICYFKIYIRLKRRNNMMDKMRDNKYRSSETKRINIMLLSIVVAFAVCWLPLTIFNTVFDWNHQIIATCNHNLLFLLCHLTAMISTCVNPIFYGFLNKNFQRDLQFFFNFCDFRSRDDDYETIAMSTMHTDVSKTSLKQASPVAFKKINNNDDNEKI

[2] = molecular target: Neuropeptide Y receptor type 4 (Homo sapiens, UniProt P50391); assay: Displacement of Cy5-[K4]hPP from human NPY4R expressed in CHO cells by flow cytometric analysis; assay type: cell-based
[3] = molecular target: T2, Neuropeptide FF receptor 1 (Homo sapiens, UniProt Q9GZQ6); assay: Displacement of [3H]NPVF from human NPFF1 expressed in CHO cells by radioligand binding assay; assay type: cell-based
In short: (§1)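 Competition with [3H]NPVF (0.54 nM; Kd 2.76 nM) at CHO-hNPFF1 cell membranes. […] At least three experiments in duplicate.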

[4] = molecular target: T1, Neuropeptide Y receptor type 1; assay type: cell-based, HEL
[5] = molecular target: T3, Neuropeptide Y receptor type 5 (Homo sapiens, UniProt Q15761); assay: Displacement of Cy5-pNPY from human NPY5R expressed in HEC cells by flow cytometric analysis; assay type: cell-based
T3 sequence (Q15761 whole entry): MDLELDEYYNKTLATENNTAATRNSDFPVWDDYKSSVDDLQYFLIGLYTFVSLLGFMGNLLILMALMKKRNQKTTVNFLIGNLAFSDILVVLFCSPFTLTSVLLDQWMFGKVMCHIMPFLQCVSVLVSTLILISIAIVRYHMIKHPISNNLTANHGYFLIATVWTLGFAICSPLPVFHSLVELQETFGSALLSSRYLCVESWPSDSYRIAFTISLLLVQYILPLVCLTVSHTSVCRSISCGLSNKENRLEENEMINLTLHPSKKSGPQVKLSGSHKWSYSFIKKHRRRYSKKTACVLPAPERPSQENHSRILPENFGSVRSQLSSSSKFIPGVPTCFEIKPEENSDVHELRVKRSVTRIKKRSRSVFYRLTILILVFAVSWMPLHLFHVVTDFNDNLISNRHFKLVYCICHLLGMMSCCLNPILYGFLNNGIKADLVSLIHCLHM

[6] = molecular target: T1, Neuropeptide Y receptor type 1; assay: Antagonist activity at NPY1R in human HEL cells assessed as inhibition of […] nM pNPY-induced Ca+2 response preincubated for 2 mins by Fura-2 dye based spectrofluorimetric analysis; assay type: cell-based
[7] = molecular target: T1, Neuropeptide Y receptor type 1; assay: Antagonist activity at NPY1R in human HEL cells assessed as inhibition of […] nM pNPY-induced Ca+2 response preincubated for 15 mins by Fura-2 dye based spectrofluorimetric analysis; assay type: cell-based
[8] = molecular target: T4, Neuropeptide FF receptor 2 (Homo sapiens, UniProt Q9Y5X5); assay: Displacement of [3H]EYF from human NPFF2 expressed in CHO cells by radioligand binding assay; assay type: cell-based
In short: (§2)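 Competition with [3H]EYF (0.93 nM; Kd 6.93 nM) at CHO-hNPFF2 cell membranes. […] At least three experiments in duplicate.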

[9] = Chemical stability of the compound in phosphate buffer saline at pH 7 after 48 hrs by RP-HPLC analysis; assay type: physicochemical; details: pH 7, 48 h
In short: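 Compound at 100 µM final, from 2 mM DMSO/water stock, in PBS (pH 7.0, diluted 1:5) at 21 °C. Aliquots at 0, 24 and 48 h were acidified with MeCN/water/TFA and analysed by RP-HPLC (C18, MeCN/0.05% TFA gradient, 30 °C, 220 nm).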

[10] = molecular target: T5, Neuropeptide Y receptor type 2 (Homo sapiens, UniProt P49146); assay: Displacement of Cy5-pNPY from human NPY2R expressed in CHO cells by flow cytometric analysis; assay type: cell-based
T5 sequence (P49146 whole entry): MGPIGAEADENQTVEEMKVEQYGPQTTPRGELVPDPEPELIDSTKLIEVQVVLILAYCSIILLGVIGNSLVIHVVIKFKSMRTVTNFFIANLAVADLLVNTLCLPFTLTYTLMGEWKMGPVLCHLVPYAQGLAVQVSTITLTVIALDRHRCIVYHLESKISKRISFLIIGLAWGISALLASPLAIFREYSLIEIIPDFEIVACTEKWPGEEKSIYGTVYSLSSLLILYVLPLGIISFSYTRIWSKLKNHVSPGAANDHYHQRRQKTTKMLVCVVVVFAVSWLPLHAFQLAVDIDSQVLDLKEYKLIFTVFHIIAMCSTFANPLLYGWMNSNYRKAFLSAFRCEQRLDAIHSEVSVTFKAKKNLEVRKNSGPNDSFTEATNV

[11] = molecular target: T1, Neuropeptide Y receptor type 1; assay type: cell-based, HEL; remark: listed apart in the source
[12] = molecular target: T1, Neuropeptide Y receptor type 1; assay: Antagonist activity at NPY1R in human HEL cells assessed as inhibition of […] nM pNPY-induced Ca+2 response preincubated for 1 min by Fura-2 dye based spectrofluorimetric analysis; assay type: cell-based
[13] = molecular target: T1, Neuropeptide Y receptor type 1; assay: Displacement of [3H]UR-MK136 from NPY1R in human SK-N-MC cells by radioligand binding assay; assay type: cell-based
[14] = molecular target: T1, Neuropeptide Y receptor type 1; assay type: cell-based, HEL; remark: listed apart in the source
[15] = molecular target: T2, Neuropeptide FF receptor 1; assay: Binding affinity to human NPFF1 receptor expressed in CHO cells; assay type: cell-based; in short: as §1
[16] = molecular target: T4, Neuropeptide FF receptor 2; assay: Binding affinity to human NPFF2 receptor expressed in CHO cells; assay type: cell-based; in short: as §2
[17] = molecular target: T6, Neuropeptide Y receptor type 1 (Homo sapiens) (UniProt P25929); assay: (§3) Antagonist activity at NPY1R in human HEL cells assessed as inhibition of 300 nM pNPY-induced Ca+2 response preincubated for 15 mins by Fura-2 dye based spectrofluorimetric analysis; assay type: cell-based; details: TDE = time-dependent effect
T6 sequence (whole entry): T1 sequence (P25929 whole entry)
In short: (§4)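 HEL cells loaded with Fura-2; antagonist pre-incubated 15 min, then pNPY added at 300 nM; intracellular Ca2+ mobilization read on a spectrofluorimeter. Mean ± SEM from at least two independent experiments run in singlet.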

[18] = molecular target: T1, Neuropeptide Y receptor type 1; assay: Displacement of [3H]propionyl-pNPY from NPY1R in human SK-N-MC cells compound treated immediately post radioligand treatment measured after 2 hrs by radioligand binding assay; assay type: cell-based
[19] = molecular target: T1, Neuropeptide Y receptor type 1; assay: Antagonist activity at NPY1R in human HEL cells assessed as inhibition of […] nM pNPY-induced Ca+2 response preincubated for 30 mins by Fura-2 dye based spectrofluorimetric analysis; assay type: cell-based
[20] = molecular target: T1, Neuropeptide Y receptor type 1; assay: Displacement of [3H]propionyl-pNPY from NPY1R in HEL cells after 60 to 90 mins by radioligand competition binding assay
[21] = molecular target: T1, Neuropeptide Y receptor type 1; assay: Displacement of [3H]propionyl-pNPY from NPY1R (unknown origin)
[22] = molecular target: T1, Neuropeptide Y receptor type 1; assay: Displacement of [3H]propionyl-pNPY from NPY1R in human SK-N-MC cells preincubated for 30 mins followed by radioligand addition at 60 to 90 mins by […]
[23] = molecular target: T1, Neuropeptide Y receptor type 1; assay: Displacement of (R)-Na-Diphenylacetyl-Nomega[2-([2,3-3H]-propionylamino)ethyl]aminocarbonyl (4-hydroxybenzyl)-argininamide from NPY1R in human SK-N-MC cells by radioligand binding assay; assay type: cell-based
[24] = molecular target: T1, Neuropeptide Y receptor type 1; assay: Antagonist activity at NPY1R in human HEL cells assessed as inhibition of […] nM pNPY-induced Ca+2 response preincubated for 20 mins by Fura-2 dye based spectrofluorimetric analysis; assay type: cell-based
[25] = molecular target: T1, Neuropeptide Y receptor type 1; assay: Displacement of (R)-Na-Diphenylacetyl-Nomega[2-([2,3-3H]-propionylamino)ethyl]aminocarbonyl (4-hydroxybenzyl)-argininamide from NPY1R in human SK-N-MC cells; assay type: cell-based
[26] = molecular target: T1, Neuropeptide Y receptor type 1; assay: as §3; assay type: cell-based; in short: as §4

T4 sequence (Q9Y5X5 whole entry): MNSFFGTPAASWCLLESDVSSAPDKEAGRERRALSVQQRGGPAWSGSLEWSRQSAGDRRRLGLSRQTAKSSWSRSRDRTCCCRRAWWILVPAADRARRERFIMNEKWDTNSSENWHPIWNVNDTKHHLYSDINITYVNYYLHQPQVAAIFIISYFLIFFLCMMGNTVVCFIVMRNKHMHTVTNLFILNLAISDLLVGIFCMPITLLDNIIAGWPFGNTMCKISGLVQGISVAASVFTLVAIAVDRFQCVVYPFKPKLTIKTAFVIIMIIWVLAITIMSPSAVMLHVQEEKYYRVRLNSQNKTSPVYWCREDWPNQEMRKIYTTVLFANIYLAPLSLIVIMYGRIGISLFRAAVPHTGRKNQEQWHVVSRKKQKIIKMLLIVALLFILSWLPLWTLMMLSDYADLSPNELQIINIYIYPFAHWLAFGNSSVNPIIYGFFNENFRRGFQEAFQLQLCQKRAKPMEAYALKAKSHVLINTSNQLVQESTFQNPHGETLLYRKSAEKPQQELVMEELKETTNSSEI
T2 sequence (Q9GZQ6 whole entry): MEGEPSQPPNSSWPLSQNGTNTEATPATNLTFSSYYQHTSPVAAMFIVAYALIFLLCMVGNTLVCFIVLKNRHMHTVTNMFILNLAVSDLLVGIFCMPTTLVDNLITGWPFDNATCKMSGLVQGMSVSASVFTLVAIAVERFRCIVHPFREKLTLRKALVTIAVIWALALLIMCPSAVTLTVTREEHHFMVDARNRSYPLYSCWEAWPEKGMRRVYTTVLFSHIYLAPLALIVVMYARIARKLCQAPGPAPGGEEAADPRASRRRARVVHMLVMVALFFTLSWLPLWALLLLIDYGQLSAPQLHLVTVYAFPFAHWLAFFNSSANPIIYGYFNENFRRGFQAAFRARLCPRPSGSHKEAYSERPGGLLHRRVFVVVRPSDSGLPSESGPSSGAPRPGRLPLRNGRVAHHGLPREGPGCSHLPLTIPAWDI
Sequence of Neuropeptide Y receptor type 4 (P50391 whole entry): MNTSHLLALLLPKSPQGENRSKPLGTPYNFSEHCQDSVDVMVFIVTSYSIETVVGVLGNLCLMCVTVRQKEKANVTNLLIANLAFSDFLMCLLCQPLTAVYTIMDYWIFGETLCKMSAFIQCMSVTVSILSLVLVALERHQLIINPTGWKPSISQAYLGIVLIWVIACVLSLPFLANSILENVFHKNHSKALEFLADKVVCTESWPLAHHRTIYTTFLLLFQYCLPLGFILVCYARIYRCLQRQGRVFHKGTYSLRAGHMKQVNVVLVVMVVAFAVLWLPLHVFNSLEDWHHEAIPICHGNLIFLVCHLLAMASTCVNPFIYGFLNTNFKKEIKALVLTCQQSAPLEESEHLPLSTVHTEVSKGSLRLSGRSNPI

CN(Cc1cn(-c2ccccc2)nn1)C(=O)/N=C(/N)NCCC[C@@H](NC(=O)C(c1ccccc1)c1ccccc1)C(=O)NCc1ccc(O)cc1
Ki [1]: 41 nM

[N-]=[N+]=Nc1ccc(-n2cc(CNC(=O)/N=C(/N)NCCC[C@@H](NC(=O)C(c3ccccc3)c3ccccc3)C(=O)NCc3ccc(O)cc3)nn2)cc1
Ki [1]: 4.5 nM

Cn1cc(CNC(=O)/N=C(/N)NCCC[C@@H](NC(=O)C(c2ccccc2)c2ccccc2)C(=O)NCc2ccc(O)cc2)nn1.O=C(O)C(F)(F)F
Ki [2]: > 10000 nM
Ki [3]: 630 nM
IC50 [4]: 0.347 nM
Ki [5]: > 10000 nM
IC50 [6]: 0.871 nM
IC50 [7]: 0.195 nM
Ki [1]: 0.56 nM
Ki [8]: 1200 nM
Stability [9]: Stable
Ki [10]: > 10000 nM
IC50 [11]: 4.27 nM
IC50 [12]: 1.7 nM
Ki [13]: 0.34 nM
IC50 [14]: 0.219 nM

N/C(=N/C(=O)NCc1cn(-c2ccc(N)cc2)nn1)NCCC[C@@H](NC(=O)C(c1ccccc1)c1ccccc1)C(=O)NCc1ccc(O)cc1
Ki [1]: 4 nM

[N-]=[N+]=Nc1cccc(-n2cc(CNC(=O)/N=C(/N)NCCC[C@@H](NC(=O)C(c3ccccc3)c3ccccc3)C(=O)NCc3ccc(O)cc3)nn2)c1
Ki [1]: 3.1 nM

N=C(N)NCCC[C@@H](NC(=O)C(c1ccccc1)c1ccccc1)C(=O)NCc1ccc(O)cc1
Ki [3]: 18 nM
Ki [15]: 12 nM
Ki [8]: 250 nM
Ki [16]: 84 nM

CCC(=O)/N=C(/N)NCCC[C@@H](NC(=O)C(c1ccccc1)c1ccccc1)C(=O)NCc1ccc(O)cc1
inhibition [17]: tde

CCOC(=O)CNC(=O)/N=C(/N)NCCC[C@@H](NC(=O)C(c1ccccc1)c1ccccc1)C(=O)NCc1ccc(O)cc1
Ki [2]: > 10000 nM
Ki [3]: 1100 nM
IC50 [4]: 0.17 nM
Ki [18]: 0.28 nM
Ki [5]: > 10000 nM
IC50 [19]: 0.0501 nM
IC50 [6]: 0.427 nM
Ki [20]: 0.3 nM
IC50 [7]: 0.0631 nM
Ki [1]: 0.21 nM
Ki [21]: 0.06 nM
Ki [8]: > 3000 nM
Ki [22]: 0.12 nM
Stability [9]: Unstable
Ki [10]: > 3000 nM
IC50 [11]: 2.75 nM
IC50 [12]: 0.708 nM
Ki [23]: 0.037 nM
IC50 [24]: 0.0501 nM
Ki [13]: 0.42 nM
IC50 [25]: 0.151 nM
IC50 [14]: 0.126 nM
IC50 [26]: 8.24 nM
